From ChEMBL document CHEMBL3352726, “Constrained bithiazoles: small molecule correctors of defective ΔF508-CFTR protein trafficking” (J Med Chem, 2014)
pEC50: −log10 of the molar value.

Target: Cystic fibrosis transmembrane conductance regulator (Homo sapiens, UniProt P13569, F508DEL)
Experiment: Correction of defective trafficking of human deltaF508 mutant CFTR protein expressed in FRT epithelial cells coexpressing YFP-H148Q/I152L protein assessed as iodide influx for 16 to 20 hrs by fluorescence assay
Assay type: cell-based, Epithelial cell
Conditions: read-out: IC50 (the source's name)
Outline: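 FRT cells stably coexpressing human ΔF508-CFTR and YFP-H148Q/I152L, grown 24 h at 37 °C (5% CO2), then exposed 16–20 h to compound at various concentrations; DMSO vehicle negative control and a bithiazole benzamide positive control. Washed, 20 min in PBS with forskolin 20 μM plus genistein 50 μM. YFP fluorescence (ex 500/em 535 nm) read 2 s baseline, then 12 s after iodide-substituted PBS addition. Influx rate came from exponential fit of final 11.5 s, extrapolated initial slope, normalized to background-subtracted initial fluorescence. EC50/Vmax came from four-parameter logistic fit.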

Cystic fibrosis transmembrane conductance regulator, sequence (P13569 as listed by the source): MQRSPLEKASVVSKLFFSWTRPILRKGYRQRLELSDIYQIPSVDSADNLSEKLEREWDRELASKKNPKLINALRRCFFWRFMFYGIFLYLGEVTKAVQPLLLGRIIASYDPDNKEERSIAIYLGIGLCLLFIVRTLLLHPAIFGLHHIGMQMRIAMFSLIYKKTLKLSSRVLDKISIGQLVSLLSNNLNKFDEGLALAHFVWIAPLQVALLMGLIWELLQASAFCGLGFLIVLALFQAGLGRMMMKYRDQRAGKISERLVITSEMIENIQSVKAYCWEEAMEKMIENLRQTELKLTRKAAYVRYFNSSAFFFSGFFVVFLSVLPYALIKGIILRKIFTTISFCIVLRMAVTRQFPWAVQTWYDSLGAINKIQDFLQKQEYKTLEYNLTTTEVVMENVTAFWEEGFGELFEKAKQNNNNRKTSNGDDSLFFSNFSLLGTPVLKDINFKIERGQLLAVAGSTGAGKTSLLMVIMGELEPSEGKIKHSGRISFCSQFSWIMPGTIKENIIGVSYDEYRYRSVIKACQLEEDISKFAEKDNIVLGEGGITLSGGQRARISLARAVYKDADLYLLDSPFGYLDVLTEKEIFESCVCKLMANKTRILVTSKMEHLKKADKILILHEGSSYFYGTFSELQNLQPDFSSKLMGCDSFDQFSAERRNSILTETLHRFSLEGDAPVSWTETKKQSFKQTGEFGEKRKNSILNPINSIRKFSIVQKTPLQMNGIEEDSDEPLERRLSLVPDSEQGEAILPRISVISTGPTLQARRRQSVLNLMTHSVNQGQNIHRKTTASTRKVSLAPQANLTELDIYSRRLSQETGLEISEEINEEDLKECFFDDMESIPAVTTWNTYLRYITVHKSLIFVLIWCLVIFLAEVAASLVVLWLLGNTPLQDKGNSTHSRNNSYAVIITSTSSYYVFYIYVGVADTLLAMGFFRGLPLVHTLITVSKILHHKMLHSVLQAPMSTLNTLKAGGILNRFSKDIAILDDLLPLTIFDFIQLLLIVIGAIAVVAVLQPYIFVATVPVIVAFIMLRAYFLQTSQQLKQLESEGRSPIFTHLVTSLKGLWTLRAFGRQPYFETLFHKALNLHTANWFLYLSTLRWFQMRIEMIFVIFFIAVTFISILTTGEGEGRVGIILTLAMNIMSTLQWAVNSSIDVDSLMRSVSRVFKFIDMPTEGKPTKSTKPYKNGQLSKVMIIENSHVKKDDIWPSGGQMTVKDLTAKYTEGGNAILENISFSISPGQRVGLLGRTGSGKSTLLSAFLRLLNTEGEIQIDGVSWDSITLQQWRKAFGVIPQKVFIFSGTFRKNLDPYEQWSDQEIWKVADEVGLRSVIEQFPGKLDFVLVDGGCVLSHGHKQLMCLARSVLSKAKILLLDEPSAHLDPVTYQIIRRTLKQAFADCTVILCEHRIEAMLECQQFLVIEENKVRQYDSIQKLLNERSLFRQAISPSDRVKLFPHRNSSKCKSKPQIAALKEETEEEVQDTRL

pEC50	Structure (SMILES)
5.22	COc1ccc(Cl)cc1Nc1nc(-c2sc(NC(=O)c3ccccc3)nc2C)cs1
4.96	COc1ccc(Cl)cc1Nc1nc2c(s1)CCCc1nc(N)sc1-2
5.05	COc1ccc(Cl)cc1Nc1nc2c(s1)CCCc1nc(NC(=O)C3CC3)sc1-2
5.24	COc1ccc(Cl)cc1Nc1nc2c(s1)CCCc1nc(NC(=O)C(C)C)sc1-2
5.18	CCC(C)C(=O)Nc1nc2c(s1)-c1nc(Nc3cc(Cl)ccc3OC)sc1CCC2 (stereo not drawn)
5.06	COC(=O)CCC(=O)Nc1nc2c(s1)-c1nc(Nc3cc(Cl)ccc3OC)sc1CCC2
5.32	COc1ccc(Cl)cc1Nc1nc2c(s1)CCCc1nc(NC(=O)c3ccno3)sc1-2
5.04	COc1ccc(Cl)cc1Nc1nc2c(s1)CCCCc1nc(N)sc1-2
5.39	COc1ccc(Cl)cc1Nc1nc2c(s1)CCCCc1nc(NC(=O)C(C)(C)C)sc1-2
5.35	COc1ccc(Cl)cc1Nc1nc2c(s1)CCCCc1nc(NC(=O)C3CC3)sc1-2
5.06	COc1ccc(Cl)cc1Nc1nc2c(s1)CCCCc1nc(NC(=O)C(C)C)sc1-2
5.54	CCC(C)C(=O)Nc1nc2c(s1)-c1nc(Nc3cc(Cl)ccc3OC)sc1CCCC2 (stereo not drawn)
5.08	COC(=O)CCC(=O)Nc1nc2c(s1)-c1nc(Nc3cc(Cl)ccc3OC)sc1CCCC2
5.18	COc1ccc(Cl)cc1Nc1nc2c(s1)CCCCc1nc(NC(=O)c3ccno3)sc1-2
5.16	CN(C)c1ccc(Cl)cc1Nc1nc2c(s1)CCCc1nc(NC(=O)C(C)(C)C)sc1-2
5.14	Cc1cccnc1Nc1nc2c(s1)CCCc1nc(NC(=O)C(C)(C)C)sc1-2
5.66	CN(C)c1cccc(Nc2nc3c(s2)CCCc2nc(NC(=O)C(C)(C)C)sc2-3)c1
5.44	COc1ccc([N+](=O)[O-])cc1Nc1nc2c(s1)CCCc1nc(NC(=O)C(C)(C)C)sc1-2
5.68	CN(C)c1ccc(Cl)cc1Nc1nc2c(s1)CCCCc1nc(NC(=O)C(C)(C)C)sc1-2
5.28	Cc1cccnc1Nc1nc2c(s1)CCCCc1nc(NC(=O)C(C)(C)C)sc1-2
5.28	CN(C)c1cccc(Nc2nc3c(s2)CCCCc2nc(NC(=O)C(C)(C)C)sc2-3)c1
6.05	COc1ccc([N+](=O)[O-])cc1Nc1nc2c(s1)CCCCc1nc(NC(=O)C(C)(C)C)sc1-2
5.64	COc1ccc(Cl)cc1Nc1nc2c(s1)CCCc1nc(NC(=O)C(C)(C)C)sc1-2
